Tests used:
Type in all cases: functional
CWR22R [1] = assay: Antiproliferative activity against human 22Rv1 cells assessed as T/C value at 1 x 10^-1 uM incubated for 96 hrs by propidium iodide based 2D monolayer assay
In short: (§1)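 Cells were kept in RPMI 1640 with 25 mM HEPES, 10% FCS and gentamicin at 37 °C under 5% CO2, and plated at 4,000-20,000 cells/well. After 24 h recovery, compound in medium or medium alone (control wells) was added at 10 half-log concentrations from 0.0032 to 100 µM, in triplicate, with at most 0.3% DMSO. After 96 h, wells were PBS-washed, stained with 7 µg/ml PI and 0.1% Triton X-100, and fluorescence read at 530/620 nm. IC50 came from a 4-parameter fit, geometric mean.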

CWR22R [2] = assay: Antiproliferative activity against human 22Rv1 cells assessed as T/C value at 1 uM incubated for 96 hrs by propidium iodide based 2D monolayer assay; in short: as §1
DU-145 [3] = assay: Antiproliferative activity against human DU145 cells assessed as T/C value at 1 uM incubated for 96 hrs by propidium iodide based 2D monolayer assay
In short: (§2)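 After 24 h recovery, compound in medium or medium alone (control wells) was added at 10 half-log concentrations from 0.0032 to 100 µM, in triplicate, with at most 0.3% DMSO. After 96 h, wells were PBS-washed, stained with 7 µg/ml PI and 0.1% Triton X-100, and fluorescence read at 530/620 nm. IC50 came from a 4-parameter fit, geometric mean.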

DU-145 [4] = assay: Antiproliferative activity against human DU145 cells assessed as reduction in cell growth incubated for 96 hrs by propidium iodide based 2D monolayer assay; settings: DU-145, 96 h; in short: as §2
LNCaP [5] = assay: Antiproliferative activity against human LNCAP cells assessed as T/C value at 1 x 10^1 uM incubated for 96 hrs by propidium iodide based 2D monolayer assay; in short: as §1
LNCaP [6] = assay: Antiproliferative activity against human LNCAP cells assessed as T/C value at 1 x 10^2 uM incubated for 96 hrs by propidium iodide based 2D monolayer assay; in short: as §1
CWR22R [7] = assay: Antiproliferative activity against human 22Rv1 cells assessed as T/C value at 1 x 10^1 uM incubated for 96 hrs by propidium iodide based 2D monolayer assay; in short: as §1
DU-145 [8] = assay: Antiproliferative activity against human DU145 cells assessed as T/C value at 1 x 10^2 uM incubated for 96 hrs by propidium iodide based 2D monolayer assay; in short: as §1
DU-145 [9] = assay: Antiproliferative activity against human DU145 cells assessed as T/C value at 3.2 x 10^-3 uM incubated for 96 hrs by propidium iodide based 2D monolayer assay; in short: as §2
VCaP [10] = assay: Antiproliferative activity against human VCaP cells assessed as T/C value at 3.2 x 10^-1 uM incubated for 96 hrs by propidium iodide based 2D monolayer assay
In short: (§3)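 VCaP cells in RPMI 1640 with 10% FCS at 37 °C, 5% CO2, seeded 4,000–20,000 cells/well and left 24 h before dosing. Compounds from DMSO stocks were diluted in half-log steps in medium, 10 concentrations 0.0032–100 μM, triplicate wells, max 0.3% DMSO. After 96 h, cells were washed, stained with 7 μg/ml propidium iodide plus 0.1% Triton X-100 for 1–2 h at room temperature, and fluorescence read at ex 530/em 620 nm.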

LNCaP [11] = assay: Antiproliferative activity against human LNCAP cells assessed as T/C value at 1 uM incubated for 96 hrs by propidium iodide based 2D monolayer assay; in short: as §1
VCaP [12] = assay: Antiproliferative activity against human VCaP cells assessed as reduction in cell growth incubated for 96 hrs by propidium iodide based 2D monolayer assay; in short: as §3
LNCaP [13] = assay: Antiproliferative activity against human LNCAP cells assessed as T/C value at 3.2 x 10^-3 uM incubated for 96 hrs by propidium iodide based 2D monolayer assay; in short: as §1
LNCaP [14] = assay: Antiproliferative activity against human LNCAP cells assessed as T/C value at 3.2 uM incubated for 96 hrs by propidium iodide based 2D monolayer assay; in short: as §1
DU-145 [15] = assay: Antiproliferative activity against human DU145 cells assessed as T/C value at 3.2 x 10^-2 uM incubated for 96 hrs by propidium iodide based 2D monolayer assay; in short: as §2
CWR22R [16] = assay: Antiproliferative activity against human 22Rv1 cells assessed as T/C value at 3.2 x 10^-1 uM incubated for 96 hrs by propidium iodide based 2D monolayer assay; in short: as §1
CWR22R [17] = assay: Antiproliferative activity against human 22Rv1 cells assessed as reduction in cell growth incubated for 96 hrs by propidium iodide based 2D monolayer assay; settings: 22Rv1, 96 h; in short: as §2
VCaP [18] = assay: Antiproliferative activity against human VCaP cells assessed as T/C value at 1 x 10^-2 uM incubated for 96 hrs by propidium iodide based 2D monolayer assay; in short: as §1
CWR22R [19] = assay: Antiproliferative activity against human 22Rv1 cells assessed as T/C value at 1 x 10^2 uM incubated for 96 hrs by propidium iodide based 2D monolayer assay; in short: as §1
DU-145 [20] = assay: Antiproliferative activity against human DU145 cells assessed as T/C value at 1 x 10^-2 uM incubated for 96 hrs by propidium iodide based 2D monolayer assay; in short: as §2
VCaP [21] = assay: Antiproliferative activity against human VCaP cells assessed as T/C value at 3.2 uM incubated for 96 hrs by propidium iodide based 2D monolayer assay; in short: as §1
VCaP [22] = assay: Antiproliferative activity against human VCaP cells assessed as T/C value at 1 x 10^2 uM incubated for 96 hrs by propidium iodide based 2D monolayer assay; in short: as §1
VCaP [23] = assay: Antiproliferative activity against human VCaP cells assessed as T/C value at 3.2 x 10^-2 uM incubated for 96 hrs by propidium iodide based 2D monolayer assay; in short: as §3
CWR22R [24] = assay: Antiproliferative activity against human 22Rv1 cells assessed as T/C value at 3.2 x 10^1 uM incubated for 96 hrs by propidium iodide based 2D monolayer assay; in short: as §1
CWR22R [25] = assay: Antiproliferative activity against human 22Rv1 cells assessed as T/C value at 3.2 uM incubated for 96 hrs by propidium iodide based 2D monolayer assay; in short: as §1
VCaP [26] = assay: Antiproliferative activity against human VCaP cells assessed as T/C value at 1 uM incubated for 96 hrs by propidium iodide based 2D monolayer assay; in short: as §1
LNCaP [27] = assay: Antiproliferative activity against human LNCAP cells assessed as T/C value at 1 x 10^-2 uM incubated for 96 hrs by propidium iodide based 2D monolayer assay; in short: as §1
VCaP [28] = assay: Antiproliferative activity against human VCaP cells assessed as T/C value at 3.2 x 10^1 uM incubated for 96 hrs by propidium iodide based 2D monolayer assay; in short: as §3
DU-145 [29] = assay: Antiproliferative activity against human DU145 cells assessed as T/C value at 3.2 uM incubated for 96 hrs by propidium iodide based 2D monolayer assay; in short: as §1
DU-145 [30] = assay: Antiproliferative activity against human DU145 cells assessed as T/C value at 1 x 10^-1 uM incubated for 96 hrs by propidium iodide based 2D monolayer assay; in short: as §2
VCaP [31] = assay: Antiproliferative activity against human VCaP cells assessed as T/C value at 3.2 x 10^-3 uM incubated for 96 hrs by propidium iodide based 2D monolayer assay; in short: as §3
DU-145 [32] = assay: Antiproliferative activity against human DU145 cells assessed as T/C value at 3.2 x 10^-1 uM incubated for 96 hrs by propidium iodide based 2D monolayer assay; in short: as §2

Row | SMILES | T/C (CWR22R [1]) | T/C (CWR22R [2]) | T/C (DU-145 [3]) | IC50 (DU-145 [4]) [µM] | IC70 (DU-145 [4]) [µM] | T/C (LNCaP [5]) | T/C (LNCaP [6]) | T/C (CWR22R [7]) | T/C (DU-145 [8]) [%] | T/C (DU-145 [9]) | T/C (VCaP [10]) | T/C (LNCaP [11]) | IC50 (VCaP [12]) [µM] | IC70 (VCaP [12]) [µM] | T/C (LNCaP [13]) | T/C (LNCaP [14]) | T/C (DU-145 [15]) | T/C (CWR22R [16]) | IC50 (CWR22R [17]) [µM] | IC70 (CWR22R [17]) [µM] | also measured
1 | CC1(C)C(=O)N(c2ccc(C#N)cc2C(F)(F)F)C(=S)N1c1cccc(S(F)(F)(F)(F)F)c1 | 102% | 97% | 112% | 100 | > 100 | 36% | 21% | 60% | 83 | 102% | 89% | 79% | 100 | > 100 | 83% | 54% | 107% | 101% | 100 | > 100 | T/C (VCaP [18]): 84%; T/C (CWR22R [19]): 51%; T/C (DU-145 [20]): 104%; T/C (VCaP [21]): 64%; T/C (VCaP [22]): 57%; T/C (VCaP [23]): 88%; T/C (CWR22R [24]): 56%; T/C (CWR22R [25]): 93%; T/C (VCaP [26]): 76%; T/C (LNCaP [27]): 91%; T/C (VCaP [28]): 57%; T/C (DU-145 [29]): 116%; T/C (DU-145 [30]): 103%; T/C (VCaP [31]): 106%; T/C (DU-145 [32]): 110%
2 | CC1(C)C(=O)N(c2ccc(C#N)cc2C(F)(F)F)C(=S)N1c1ccc(S(F)(F)(F)(F)F)cc1 | 98% | 99% | 104% | 12.7 | 29.1 | 12% | 7% | 25% | 16 | 105% | 89% | 66% | 100 | > 100 | 76% | 51% | 111% | 101% | 5.4 | 8.45 | T/C (VCaP [18]): 100%; T/C (CWR22R [19]): 12%; T/C (DU-145 [20]): 111%; T/C (VCaP [21]): 74%; T/C (VCaP [22]): 47%; T/C (VCaP [23]): 103%; T/C (CWR22R [24]): 17%; T/C (CWR22R [25]): 78%; T/C (VCaP [26]): 85%; T/C (LNCaP [27]): 76%; T/C (VCaP [28]): 64%; T/C (DU-145 [29]): 102%; T/C (DU-145 [30]): 114%; T/C (VCaP [31]): 93%; T/C (DU-145 [32]): 115%
3 | CC1(C)C(=O)N(c2cccc(S(F)(F)(F)(F)F)c2)C(=S)N1c1cccc(C(F)(F)F)c1 | 96% | 85% | 108% | 100 | > 100 | 23% | 22% | 69% | 76 | 101% | 87% | 74% | 100 | > 100 | 92% | 63% | 96% | 98% | 100 | > 100 | T/C (VCaP [18]): 82%; T/C (CWR22R [19]): 55%; T/C (DU-145 [20]): 94%; T/C (VCaP [21]): 71%; T/C (VCaP [22]): 60%; T/C (VCaP [23]): 87%; T/C (CWR22R [24]): 58%; T/C (CWR22R [25]): 79%; T/C (VCaP [26]): 84%; T/C (LNCaP [27]): 94%; T/C (VCaP [28]): 63%; T/C (DU-145 [29]): 105%; T/C (DU-145 [30]): 101%; T/C (VCaP [31]): 104%; T/C (DU-145 [32]): 108%
4 | CC(O)(COc1cccc(S(F)(F)(F)(F)F)c1)C(=O)Nc1ccc([N+](=O)[O-])c(C(F)(F)F)c1 (racemic) | 106 - 110% | 101 - 109% | 122 - 125% | 7.4 | 7.24 to 8.54 | 1 - 3% | 1 - 2% | 13 - 14% | 1 | 111 - 116% | 94 - 113% | 84 - 93% | 5.3 | 7.82 to 8.69 | 92 - 98% | 54 - 71% | 116 - 124% | 107 - 111% | 5.4 | 5.77 to 6.98 | T/C (VCaP [18]): 97 - 108%; T/C (CWR22R [19]): 2 - 3%; T/C (DU-145 [20]): 115 - 122%; T/C (VCaP [21]): 81 - 87%; T/C (VCaP [22]): 5 - 11%; T/C (VCaP [23]): 86 - 107%; T/C (CWR22R [24]): 2%; T/C (CWR22R [25]): 62 - 92%; T/C (VCaP [26]): 94 - 108%; T/C (LNCaP [27]): 94 - 104%; T/C (VCaP [28]): 2 - 4%; T/C (DU-145 [29]): 116%; T/C (DU-145 [30]): 118 - 124%; T/C (VCaP [31]): 103 - 109%; T/C (DU-145 [32]): 121 - 129%

Reference: ChEMBL document CHEMBL4364301 (Eur J Med Chem, 2019)
